Among the data in ChEMBL document CHEMBL1828510, “Synthesis of 3-heteroarylthioquinoline derivatives and their in vitro antituberculosis and cytotoxicity studies” (Eur J Med Chem, 2011) are MIC values, retold here.

As usually defined, the MIC is the smallest concentration in the dilution series that meets the test's criterion for growth inhibition.

≈ marks a conversion by molar mass, not a printed value.

In this assay the test system is Mycobacterium tuberculosis. The experiment in a line: Antimycobacterial activity against multidrug-resistant Mycobacterium tuberculosis H37Rv after 28 days by agar dilution method. It counts as functional. The settings on record: 672 h. The procedure, abridged: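 Agar dilution on Middlebrook 7H11 agar with OADC, run in duplicate at pH 7.4. The clinical isolate was resistant to isoniazid, rifampicin, ethambutol and ciprofloxacin. Inoculum from fresh slants was set to 1 mg/mL wet weight in 0.05% Tween 80 saline, diluted 10^-2 to about 10⁷ cfu/mL, and spotted onto 10-fold serial drug dilutions. Incubated at 37 °C and read at 28 days. MIC is the lowest concentration giving complete (99%) growth inhibition.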
A general note: In agar dilution the substance is mixed into plates at graded concentrations.
Turning to `Cc1nnc(Sc2c(-c3ccccc3)nc3ccccc3c2-c2ccccc2)s1`, the MIC is 30.4 µM (≈ 12.5 µg/mL).

As for `Cc1ccc(-c2nc3ccccc3c(-c3ccccc3)c2Sc2nnc(C)s2)cc1`, the MIC was found to be 29.4 µM (≈ 12.5 µg/mL).

The compound `Cc1nnc(Sc2c(-c3ccc(Cl)cc3)nc3ccccc3c2-c2ccccc2)s1` had an MIC of 3.5 µM (≈ 1.56 µg/mL).

Compound `Cc1nnc(Sc2c(-c3ccc(Br)cc3)nc3ccccc3c2-c2ccccc2)s1` had an MIC of 3.2 µM (≈ 1.57 µg/mL).

Regarding `COc1ccc(-c2nc3ccccc3c(-c3ccccc3)c2Sc2nnc(C)s2)cc1`, it took 28.3 µM (≈ 12.5 µg/mL) to inhibit growth (MIC).

Regarding `Cc1nnc(Sc2c(-c3ccc4ccccc4c3)nc3ccccc3c2-c2ccccc2)s1`, the lowest concentration to inhibit growth (MIC) was 13.5 µM (≈ 6.23 µg/mL). This MIC lies about 2.1-fold lower than the previous one.

In the case of `Cc1nnc(Sc2c(-c3ccc(-c4ccccc4)cc3)nc3ccccc3c2-c2ccccc2)s1`, 6.4 µM (≈ 3.12 µg/mL) was the least that counted as inhibitory (MIC).

Regarding `c1ccc(-c2nc3ccccc3c(-c3ccccc3)c2Sc2nc3ccccc3s2)cc1`, it took 55.9 µM (≈ 25 µg/mL) to inhibit growth (MIC).

Regarding `Cc1ccc(-c2nc3ccccc3c(-c3ccccc3)c2Sc2nc3ccccc3s2)cc1`, it took 54.3 µM (≈ 25 µg/mL) to inhibit growth (MIC).

As for `Clc1ccc(-c2nc3ccccc3c(-c3ccccc3)c2Sc2nc3ccccc3s2)cc1`, the MIC worked out at 12.9 µM (≈ 6.21 µg/mL).

As for `Brc1ccc(-c2nc3ccccc3c(-c3ccccc3)c2Sc2nc3ccccc3s2)cc1`, the MIC came to 5.9 µM (≈ 3.1 µg/mL).

Turning to `COc1ccc(-c2nc3ccccc3c(-c3ccccc3)c2Sc2nc3ccccc3s2)cc1`, the MIC is above 52.4 µM.

As for `c1ccc(-c2c(Sc3nc4ccccc4s3)c(-c3ccc4ccccc4c3)nc3ccccc23)cc1`, the MIC is 50.3 µM (≈ 25 µg/mL).

Regarding `c1ccc(-c2ccc(-c3nc4ccccc4c(-c4ccccc4)c3Sc3nc4ccccc4s3)cc2)cc1`, the lowest concentration to inhibit growth (MIC) was 47.2 µM (≈ 24.7 µg/mL).

For `c1ccc(-c2nc3ccccc3c(-c3ccccc3)c2Sc2nnnn2-c2ccccc2)cc1`, the MIC amounted to 54.6 µM (≈ 25 µg/mL).

Turning to `Cc1ccc(-c2nc3ccccc3c(-c3ccccc3)c2Sc2nnnn2-c2ccccc2)cc1`, inhibition of growth (MIC) required 53 µM (≈ 25 µg/mL).

As to `Clc1ccc(-c2nc3ccccc3c(-c3ccccc3)c2Sc2nnnn2-c2ccccc2)cc1`, 50.8 µM (≈ 25 µg/mL) was the least that counted as inhibitory (MIC).

In the case of `Brc1ccc(-c2nc3ccccc3c(-c3ccccc3)c2Sc2nnnn2-c2ccccc2)cc1`, the MIC amounted to 23.3 µM (≈ 12.5 µg/mL). This MIC lies about 2.2-fold lower than the previous one.

Take `COc1ccc(-c2nc3ccccc3c(-c3ccccc3)c2Sc2nnnn2-c2ccccc2)cc1`: inhibition of growth (MIC) required 51.2 µM (≈ 25 µg/mL). Compared with the last compound, the MIC is about 2.2-fold higher.

For `c1ccc(-c2c(Sc3nnnn3-c3ccccc3)c(-c3ccc4ccccc4c3)nc3ccccc23)cc1`, inhibition of growth (MIC) required 49.2 µM (≈ 25 µg/mL).

The compound `c1ccc(-c2ccc(-c3nc4ccccc4c(-c4ccccc4)c3Sc3nnnn3-c3ccccc3)cc2)cc1` displayed an MIC of 46.8 µM (≈ 25 µg/mL).

The compound `CC[C@@H](CO)NCCN[C@@H](CC)CO` [ETHAMBUTOL] returned an MIC of 7.6 µM (≈ 1.55 µg/mL).

Turning to `NNC(=O)c1ccncc1` [ISONIAZID], the MIC was 0.4 µM (≈ 0.0549 µg/mL).

`CO[C@H]1/C=C/O[C@@]2(C)Oc3c(C)c(O)c4c(O)c(c(/C=N/N5CCN(C)CC5)c(O)c4c3C2=O)NC(=O)/C(C)=C\C=C\[C@H](C)[C@H](O)[C@@H](C)[C@@H](O)[C@@H](C)[C@H](OC(C)=O)[C@@H]1C` [RIFAMPIN] had an MIC of 0.1 µM (≈ 0.0823 µg/mL).
